Test results as given in ChEMBL document CHEMBL4196116, “3-Aryl-1,2,4-oxadiazole Derivatives Active Against Human Rhinovirus” (ACS Med Chem Lett, 2018).

Experiments:
[1] = Antiviral activity against Human rhinovirus A71 infected in human H1HeLa cells assessed as inhibition of viral replication after 3 days by MTT assay; assay type: functional, cell-based; settings: Rhinovirus A, H1-HeLa, 72 h
In short: (§1)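 Anti-rhinovirus EC50 against hRV-B14, -A21 and -A71 determined in H1HeLa cells. Read-out is MTT cell viability. EC50 is the concentration that inhibits viral replication by 50%. Pleconaril serves as reference.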

rhinovirus B14 = test: Antiviral activity against Human rhinovirus B14 infected in human H1HeLa cells assessed as inhibition of viral replication after 3 days by MTT assay; assay type: functional, organism-based; settings: Rhinovirus B, H1-HeLa, 72 h; in short: as §1
[2] = Cytotoxicity against human H1HeLa cells assessed as reduction in cell viability after 3 days by MTT assay; assay type: cell-based, H1-HeLa
rhinovirus A21 = test: Antiviral activity against Human rhinovirus A21 infected in human H1HeLa cells assessed as inhibition of viral replication after 3 days by MTT assay; assay type: functional, organism-based; settings: Rhinovirus A, H1-HeLa, 72 h; in short: as §1
[3] = Metabolic stability in rat liver microsomes assessed as parent compound remaining at 1 uM after 30 mins in presence of NADPH by LC/MS/MS analysis; assay type: ADME, microsome; settings: read-out: Stability
In short: (§2)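 Phase I metabolic stability in rat or human liver microsomes, reported as % parent remaining after 30 min. Buspirone serves as reference. Values are mean ± SD of at least three independent experiments.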

[4] = Tmax in Sprague-Dawley rat at 10 mg/kg, po by LC/MS/MS analysis; assay type: ADME, organism-based; settings: in vivo
In short: (§3)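 Male Sprague–Dawley rats, n = 3, given 5 mg·kg–1 intravenously or 10 mg·kg–1 orally. Plasma deproteinized in acetonitrile and assayed by LC–MS/MS. Parameters derived from concentration–time data by noncompartmental analysis. Values reported as mean ± standard deviation.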

[5] = Cmax in Sprague-Dawley rat at 10 mg/kg, po by LC/MS/MS analysis; assay type: ADME, organism-based; parameters: dose 10 mg/kg, route oral; settings: in vivo; in short: as §3
[6] = Metabolic stability in human liver microsomes assessed as parent compound remaining at 1 uM after 30 mins in presence of NADPH by LC/MS/MS analysis; assay type: ADME, microsome; settings: read-out: Stability; in short: as §2
[7] = Oral bioavailability in Sprague-Dawley rat at 10 mg/kg by LC/MS/MS analysis; assay type: ADME, organism-based; settings: in vivo; in short: as §3
[8] = AUC (infinity) in Sprague-Dawley rat at 10 mg/kg, po by LC/MS/MS analysis; assay type: ADME, organism-based; parameters: dose 10 mg/kg, time infinity, route oral; settings: in vivo; in short: as §3
[9] = AUCt in Sprague-Dawley rat at 5 mg/kg, iv by LC/MS/MS analysis; assay type: ADME, organism-based; settings: in vivo; in short: as §3
[10] = AUCt in Sprague-Dawley rat at 10 mg/kg, po by LC/MS/MS analysis; assay type: ADME, organism-based; settings: in vivo; in short: as §3
[11] = Terminal half life in Sprague-Dawley rat at 5 mg/kg, iv by LC/MS/MS analysis; assay type: ADME, organism-based; settings: in vivo, read-out: beta t1/2 (converted); in short: as §3
[12] = Volume of distribution at steady state in Sprague-Dawley rat at 5 mg/kg, iv by LC/MS/MS analysis; assay type: ADME, organism-based; settings: in vivo, read-out: Vdss; in short: as §3
[13] = AUC (infinity) in Sprague-Dawley rat at 5 mg/kg, iv by LC/MS/MS analysis; assay type: ADME, organism-based; parameters: dose 5 mg/kg, route intravenous, time infinity; settings: in vivo; in short: as §3
[14] = Terminal half life in Sprague-Dawley rat at 10 mg/kg, po by LC/MS/MS analysis; assay type: ADME, organism-based; settings: in vivo, read-out: beta t1/2 (converted); in short: as §3
[15] = Clearance in Sprague-Dawley rat at 5 mg/kg, iv by LC/MS/MS analysis; assay type: ADME, organism-based; settings: in vivo; in short: as §3

Row | Compound | EC50 [1] [µM] | EC50 (rhinovirus B14) [µM] | CC50 at 72 h [2] [µM] | EC50 (rhinovirus A21) [µM] | also measured
1 | CNC(=O)c1cc(Oc2cccc(-c3noc(CC(C)C)n3)c2)ccn1 | 0.37 | > 19.1 | 19.1 | 2.7 | –
2 | CCc1nc(-c2sc3cc(Oc4ccnc(C(=O)NC)c4)ccc3c2C)no1 | 0.014 | 0.43 | 5.2 | 0.077 | –
3 | CCc1nc(-c2ccc(Oc3ccnc(C(=O)NC)c3)c(C)c2)no1 | 0.0039 | 0.39 | 25.2 | 0.23 | –
4 | CNC(=O)c1cc(Oc2ccc3c(C)c(-c4noc(C(F)(F)F)n4)sc3c2)ccn1 | 0.3 | 2 | > 100 | 0.99 | –
5 | CNC(=O)c1cc(Oc2ccc(-c3noc(C(C)C)n3)c(C)c2)ccn1 | 0.0037 | 0.066 | 30.5 | 0.022 | remaining at 0.5 h, 1 µM [3]: 59.6%; Tmax [4]: 2.7 h; Cmax [5]: 3900 ng/mL; remaining at 0.5 h, 1 µM [6]: 40.7%; bioavailability [7]: 27.8%; AUC(0-inf) [8]: 17400 ng·h/mL; AUC(0-t) [9]: 31300 ng·h/mL; AUC(0-t) [10]: 17400 ng·h/mL; half-life [11]: 4.6 h; Vd [12]: 0.611 L/kg; AUC(0-inf) [13]: 31800 ng·h/mL; half-life [14]: 3.2 h; clearance [15]: 2.63 mL/min/kg
6 | CNC(=O)c1cc(Oc2ccc(-c3noc(C4CC4)n3)cc2C)ccn1 | 0.012 | 0.34 | 20 | 0.4 | –
7 | CNC(=O)c1cc(Oc2ccc(-c3noc(CC(C)C)n3)cc2)ccn1 | 0.34 | > 23.4 | 23.4 | 2.2 | –
8 | CNC(=O)c1cc(Oc2ccc(-c3noc(C(C)C)n3)nc2)ccn1 | 6.7 | 11.5 | > 100 | 39.1 | –
9 | CC(C)c1nc(-c2ccc(Oc3ccnc(C(=O)N(C)C)c3)cc2)no1 | > 9 | 0.28 | 9 | > 9 | –
10 | Cc1cc(CCCOc2c(C)cc(-c3noc(C(F)(F)F)n3)cc2C)on1 [PLECONARIL] | 0.0094 | 0.092 | – | – | –
11 | CNC(=O)c1cc(Oc2ccc(-c3noc(C(F)(F)F)n3)cc2)ccn1 | 1.6 | 9.3 | 35 | > 35 | –
12 | CNC(=O)c1cc(Oc2cccc(-c3noc(C(C)C)n3)c2)ccn1 | 0.15 | 12.8 | 54.2 | 2.1 | –
13 | CNC(=O)c1cc(Oc2c(C)cc(-c3noc(C(C)C)n3)cc2C)ccn1 | 0.011 | 0.3 | 7.4 | 0.069 | remaining at 0.5 h, 1 µM [3]: 37.1%; remaining at 0.5 h, 1 µM [6]: 61.1%
14 | CNC(=O)c1cc(Oc2ccc(-c3noc(COC)n3)cc2)ccn1 | 1.7 | 8.3 | 63.4 | 2.1 | –
15 | CNC(=O)c1cc(Oc2ccc3c(C)c(-c4noc(C5CC5)n4)sc3c2)ccn1 | 0.031 | 0.47 | 6.8 | 0.06 | –
16 | CNC(=O)c1cc(Oc2ccc(-c3noc(C(C)C)n3)cc2C)ccn1 | 0.0025 | 0.073 | 8.9 | 0.029 | remaining at 0.5 h, 1 µM [3]: 35.1%; remaining at 0.5 h, 1 µM [6]: 9.9%
17 | Cc1cc(-c2noc(C(C)C)n2)cc(C)c1Oc1ccnc(C(=O)N(C)C)c1 | > 1.8 | > 1.8 | 1.8 | > 1.8 | –
18 | CNC(=O)c1cc(Oc2ccc3c(C)c(-c4noc(C)n4)sc3c2)ccn1 | 0.061 | 0.65 | > 100 | 0.059 | –
19 | O=C1CC2(CCCC2)CC(=O)N1CCCCN1CCN(c2ncccn2)CC1 [BUSPIRONE] | – | – | – | – | remaining at 0.5 h, 1 µM [3]: 0.1%; remaining at 0.5 h, 1 µM [6]: 3.5%
20 | Cc1cc(-c2noc(C(C)C)n2)ccc1Oc1ccnc(C(=O)N(C)C)c1 | > 1.4 | 0.49 | 1.4 | > 1.4 | –
21 | CCc1nc(-c2ccc(Oc3ccnc(C(=O)NC)c3)cc2)no1 | 0.031 | 1.1 | 43.7 | 0.13 | –
22 | CNC(=O)c1cc(Oc2ccc(-c3noc(C)n3)cc2)ccn1 | 1.6 | 33.7 | > 100 | 8.7 | –
23 | CNC(=O)c1cc(Oc2ccc(-c3noc(C(C)C)n3)cc2)ccn1 | 0.034 | 0.073 | 16.1 | 0.38 | –
24 | CNC(=O)c1cc(Oc2ccc3c(C)c(-c4noc(C(C)C)n4)sc3c2)ccn1 | 0.013 | 0.073 | 5.5 | 0.3 | remaining at 0.5 h, 1 µM [3]: 99.2%; remaining at 0.5 h, 1 µM [6]: 69.8%
25 | CNC(=O)c1cc(Oc2ccc3cc(-c4noc(C)n4)ccc3c2)ccn1 | 0.0084 | 1.7 | 6.9 | 0.11 | –
26 | CNC(=O)c1cc(Oc2ccc(-c3noc(C4CC4)n3)cc2)ccn1 | 0.05 | 0.52 | 32.3 | 0.4 | –
27 | CNC(=O)c1cc(Oc2cccc(-c3noc(COC)n3)c2)ccn1 | 2 | > 100 | > 100 | 40.3 | –
28 | CNC(=O)c1cc(Oc2ccc3c(C)c(C(=O)OC(C)C)sc3c2)ccn1 | – | – | – | – | remaining at 0.5 h, 1 µM [3]: 1%; remaining at 0.5 h, 1 µM [6]: 42.7%
